Measured values as given in the EternaBench riboswitch data.

Tested on: MS2 coat protein
Assay: apparent Kd, MS2 coat protein; higher = weaker binding; RNA-MaP array; FMN 200 µM where present
In short: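 The apparent Kd is the median of filtered binding-curve fits, one per cluster, to green signal normalised to red-channel RNA signal and control-cluster median Fmax. The clusters were on Illumina sequencing chips, and stalled E. coli RNA polymerase had transcribed the designs on them. Titration used SNAP-549-labelled MS2 coat protein from 0.7 or 1.5 nM, doubling to 3 µM, without and then with constant ligand, in 100 mM Tris-HCl pH 7.5, 80 mM KCl, 4 mM MgCl2, BSA, DTT, yeast tRNA and Tween-20.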

[1] = designed as: OFF switch for flavin mononucleotide, no ligand
[2] = ligand present: flavin mononucleotide, designed as: OFF switch for flavin mononucleotide
[3] = designed as: ON switch for flavin mononucleotide, no ligand
[4] = ligand present: flavin mononucleotide, designed as: ON switch for flavin mononucleotide

Sequence | apparent Kd [1] [nM] | apparent Kd [2] [nM] | apparent Kd [3] [nM] | apparent Kd [4] [nM]
GGAAAACAUGAGGAUCACCCAUGUGAGGAUAUCGAUGUCCAAAGAGAGGUGCGGGACUCGAGAAGGCACUUGGA | 45.9 | 50.2 |  | 
CGAGUGUAAGGAUAUUCGGCACCAGAGAACGAUCUGGCGUAGAAGAAGGUACAUGAGGAUCACCCAUGUGGUUA | 158 | 41.7 |  | 
AGAUAACACCAGAAGGACAUGAGGAUCACCCAUGUAGGAUAUGGGCAUCACUCGAGAAAGAAACGACCGAAAGGACACGCGGUC |  |  | 155 | 13
CCUGUGUGAGGAUAUGGUGUUGGCCAAAAGGAAUAGCUCCUCCAGAAGGCACAUGAGGAUCACCCAUGUCGUGG | 18 | 81.9 |  | 
GCGUAAUAGGUGUAGCUAGUCAUUCAAGAAGGGUGAAGAACAUGAGGAUCACCCAUGUGGUUUAUACAGGAUAUUGAUAUACGC |  |  | 363 | 90.4
GGUGGACAUGAGGAUCACCCAUGUGAGGAUAUCGGCCGGUUCGCGGUGGCUGGCGUCUCGAGAAGGCGCAUAGU | 36.9 | 40.2 |  | 
GGCUCAUUUACAUUAAUGUGCAGACAGGAUAUCCACGGCGGUUCCUACAUGAGGAUCACCCAUGUGGAGAAGGGUCGCUAAUGG | 19.6 | 28 |  | 
GUGAGGUCAGGAUAUGCAUGGCGGGACUUGCGUCGUGGCGUGGAGAAGGGACAUGAGGAUCACCCAUGUGGAGA | 73 | 63.1 |  | 
GCAUGGAAAGUGAGGAUAUACCACUGGAUACAGUGGUAGAAGGCACAUGAGGAUCACCCAUGUUCCUACCAUGC | 16.9 | 71.3 |  | 
CUCUUACAUGAGGAUCACCCAUGUGUUGUCGUGGGAGGAUAUCCUGGUUCGGUGGCGUUGGGAGAAGGCCUAUGUC |  |  | 722 | 242
AAUUAGGUCACAGGAUAUACAACUUCCAAUGCUGUAGAAGGGUGUCACAUACUUAGCUGACAUGAGGAUCACCCAUGUAUCCAC |  |  | 184 | 70.5
AACCAUGUCCGAGGAUAUCUGGAAACAUUUCCAAGAGAAGGCGGACAUGAGGAUCACCCAUGUCUCUCCUCAUCAAAUCCAAGU | 12.4 | 94.6 |  | 
GUCAGCUCGUGAGGAUAUACAUGUGCUGGAGACAGCAUUAUAUUUUUCACAUGAGGAUCACCCAUGUAGAAGGCACGAGCUGAU | 16.5 | 27.4 |  | 
CUUUUGUGAGGAUAUUCGUAGUAGGUAAAUAAAACUAUUACGGAGAAGGCACAUGAGGAUCACCCAUGUUCCUU | 18.1 | 54.2 |  | 
GGAUCGAAUGUGAGGAUAUACCACUGGAUACAGUGGUAGAAGGCACAUGAGGAUCACCCAUGUCCUUACGAUCC | 96.5 | 319 |  | 
GAUCCUUCUGUUAGGAUAUGCUUUGGGCUUUCGCAGCAGAAGGAACAUGAGGAUCACCCAUGUCCGAUGCCGUC | 77.5 | 81.3 |  | 
GUGUAGAUAGGAUAUGCUGGAAUCUAGCGAAGCUAGGUUCCACAUGAGGAUCACCCAUGUAGAAGGGUCUACAC | 200 | 54 |  | 
CGAUAUUAUGCAGGAUAUCUCCCUUGAAUGUGGAGAGAAGGGCAUAGGGAGACAUAAGCCUUAUUACAUGAGGAUCACCCAUGU | 10.3 | 9.31 |  | 
GUGUACCGAGGAUAUGCUGGAAUCUAGCGAAGCUAGGUUCCACAUGAGGAUCACCCAUGUAGAAGGUGGUACAC | 79.9 | 25.7 |  | 
GUAGAGUAGUGAGGAUAUACGAGUUCGAUAGAACGGCGAUCCAUUAAUACAUGAGGAUCACCCAUGUAGAAGGCACUUCUCUAC | 6.4 | 69.3 |  | 
AUUUGUAAUACAGGAUAUGUUAGUUUACAGUAGAUUGGUUAUUACUCAACUACAGAAGGGUAGUACAUGAGGAUCACCCAUGUA |  |  | 20.7 | 14.8
UGUCGGAGCAGAGGAUAUUACAUGAGGAUCACCCAUGUAUGAACCAAUAGCUGGAAACAGCAAUGUAAGAAGGCUGCUCCGACC | 12 | 153 |  | 
GGACGACACAUGAACAUGAGGAUCACCCAUGUAAAUUCUCAUGAGGAUAUGGAUCCUAAUUGGAUCCAGAAGGCGUGGUCGUCC |  |  | 961 | 507
AGGUGACAUGAGGAUCACCCAUGUAAGGAUAUACGGUUAGUGGAGAGUUGGAGGAGAGGUAGAAGGUACGGAGC | 249 | 194 |  | 

Sequence | apparent Kd [1] [nM] | apparent Kd [2] [nM] | apparent Kd [3] [nM] | apparent Kd [4] [nM]
ACAUGAGGAUCACCCAUGUAUUACAUGGUUAAGUUUAUUAACAGAAGGCGAAAUUACCACUUUUUCGAGGAUAUGUAUUCUAUA | 38.2 | 52.7 |  | 
GUUGCACAAGUUAACAUGAGGAUCACCCAUGUCAAAAGACAUGAGGAUAUGGAGCUGAAGAUUAUCCAGAAGGCAUAAUGCUAA |  |  | 460 | 158
UAUCGAGUAGCAGGAUAUUAUGUGGCUAAUUCCGAGUCUGAUGCUUCACAUGAGGAUCACCCAUGUAAGAAGGGCUAACUCGGG | 26.2 | 63.7 |  | 
CCAUAUAGGUAGGAUAUCGAUUUUAAUUAAUAUCGAGAAGGGUCAACAUGAGGAUCACCCAUGUCAGCAUGUAC | 80.4 | 75.5 |  | 
UCGACCAGCGCAACUCGAACAUGAGGAUCACCCAUGUACUCCAGAAGGCCGCCCAAGUACGGAGUGGAGGAUAUGGAGGUUCUC |  |  | 56.9 | 86.1
AACAAUCUAUCUGAGGAUAUCAUGUCAAAGACAUGAGGAUCACCCAUGUUGCAGGAAACUGCUCAUGAGAAGGCAGAUAGAUUGA |  |  | 614 | 43.7
CUGGUGUGAGGAUAUCAGGACACGUAAGCGGGCGUGUCAAAUGAGAAGGCACAUGAGGAUCACCCAUGUGGGAC | 34 | 214 |  | 
CUUAUGUGAGGAUAUCAGUAGUAAAAAAAUAAAAUUACUACUGAGAAGGCACAUGAGGAUCACCCAUGUGUCUC | 20.4 | 22.2 |  | 
UAGAAGUCAGGAUAUGCAUGGCGGGACUUGCGUCGUGGCGUGCAGAAGGGACAUGAGGAUCACCCAUGUGGAGA | 117 | 369 |  | 
UGUGAGUUGAUCUUAGAUCGGAGUACAUGAGGAUCACCCAUGUAGGAUAUUCAAAGACGCAGAUAGAAGAAGGACAUAGGUUUC | 15.1 | 13.8 |  | 
AAUGAGACCGCAGGAUAUCCACAUGAGGAUCACCCAUGUUCUCAGACCGGAAGCACGAUCUGCGAGGAGAAGGGCGACCUCAUA |  |  | 716 | 53.1
AGCUGUGGCAGAGGAUAUACUACCAUAAUCCAUUGCAAAUAGCGAUGGACAUGAGGAUCACCCAUGUAGAAGGCUGUCUCAGCA | 68.2 | 275 |  | 
CGUACUCAAGUGAGGAUAUUGUCUCGGAUACGAAACAAGAAGGCACAUGAGGAUCACCCAUGUAGAGAGUACGA | 16.2 | 14.3 |  | 
AAACGUAGAGGAUAUACAUAAGUAUUACGAAAGUAAUACAAACAUGAGGAUCACCCAUGUAGAAGGCUACGAAA | 25.4 | 35.3 |  | 
AACUCGUCAGGAUAUGCGCACAGAUAAUACGCUUCACAAUUGCAGAAGGGACAUGAGGAUCACCCAUGUAAAUA | 36.3 | 26.8 |  | 
CUAUUCCGAGGAUAUACAUGAGGAUCACCCAUGUCGGGCCUCUGCGUUUAGCGCGAAAGUAGAAGGUGGGUUUC | 34.5 | 33.6 |  | 
GCAGCGACUGCAGGAUAUCAGCACGUGUAGUGCUGAGAAGGGCACAUGAGGAUCACCCAUGUGAUCAAUUAAUAGUCAUGCUGC | 7.23 | 15.9 |  | 
UCAUUAUAAAUCCAUCAUAACUACAUGAGGAUCACCCAUGUGCAGGAUAUCGAUAAUUUAACUAACGAGAAGGGCAUUUACAGA | 37.6 | 139 |  | 
GAUUUAGAGCAGGAUAUCAUAGAAUUAUAUGAAUGAGAAGGGCUCACAUGAGGAUCACCCAUGUGGUCCUAGAU | 21.1 | 167 |  | 
GGUUAUGAAGGAUAUACAUGAGGAUCACCCAUGUUACGUACUUCGGGAUUCUGCCAGUGUAGAAGGUCAUGUCU | 24.3 | 49.2 |  | 
AGAAAGAAGCAAGGAUAUUGUAAGGUUAAUGUACAAGAAGGUGCUGUUUAUGUCUCUUAACAUGAGGAUCACCCAUGUUUUGGU |  |  | 19.2 | 18.8
GGAUGAUUAAUAGGAUAUUAUUUGUAAUUUGGUUAAGAAGGAUUAAUGAUUUAAACGACCUGUUACAUGAGGAUCACCCAUGUU |  |  | 95.5 | 74.1
AGAUUUGUACAUGAGGAUCACCCAUGUUAAUAGGUGUUUGUCAGAAGGCAUUAAUAGAGAUUUAAUGAGGAUAUGAAUUUACAA |  |  | 58.2 | 28.9
GGUACUCAAAGAGUACCAAUACGAACAUGAGGAUCACCCAUGUAGGAUAUGCUACUCAAAGAGCAGCAGAAGGACAUGUGCCUA | 17.7 | 125 |  | 
